Columns and labels:
[1] = tested on: Influenza A virus; assay: Antiviral activity against Influenza A virus (A/WSN/1933(H1N1)) infected in dog MDCK cells after 3 days by CPE assay; type: functional, organism-based; details: 72 h
Outline: (§1)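 Cytopathic effect (CPE) assay measuring inhibition of virus replication in MDCK cells. Strains were A/WSN/33 (H1N1, M2-resistant) and A/Hong Kong/8/68 (H3N2, M2-sensitive). Ribavirin served as the positive control. Values reported as IC50.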

[2] = tested on: MOLT-4; assay: Cytotoxicity against human MOLT4 cells by MTT assay; type: functional, cell-based
Outline: (§2)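 MTT assay on the human tumour lines U937 (leukemic monocyte lymphoma), K562 (erythroid leukemia), BGC-823 (gastric carcinoma), MOLT-4 (acute lymphoblastic leukemia), MCF-7 (breast adenocarcinoma) and A549 (lung carcinoma). Taxol served as the positive control. Values reported as IC50.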

[3] = tested on: U-937; assay: Cytotoxicity against human U937 cells by MTT assay; type: functional, cell-based; outline: as §2
[4] = tested on: Influenza A virus; assay: Antiviral activity against Influenza A virus A/Hong Kong/8/68(H3N2) infected in dog MDCK cells after 3 days by CPE assay; type: functional, organism-based; details: 72 h; outline: as §1
[5] = tested on: K562; assay: Cytotoxicity against human K562 cells by MTT assay; type: functional, cell-based; outline: as §2
[6] = tested on: BGC-823; assay: Cytotoxicity against human BGC823 cells by MTT assay; type: functional, cell-based; outline: as §2

SMILES | IC50 [1] [µM] | IC50 [2] [µM] | IC50 [3] [µM] | IC50 [4] [µM] | IC50 [5] [µM] | IC50 [6] [µM]
CC[C@@H](C)[C@H]1NC(=O)[C@@H](C)NC(=O)c2ccccc2NC(=O)[C@@H]([C@@H](O)c2ccccc2)N(C)C1=O | 15 | 6.2 | 6.4 | 8.1 |  | 
CC(=O)O[C@H]1C(=O)[C@@]2(C)[C@H]([C@H](OC(=O)c3ccccc3)[C@]3(O)C[C@H](OC(=O)[C@H](O)[C@@H](NC(=O)c4ccccc4)c4ccccc4)C(C)=C1C3(C)C)[C@]1(OC(C)=O)CO[C@@H]1C[C@@H]2O [PACLITAXEL] |  | 0.0018 | 0.0019 |  | 0.0049 | 0.0035
NC(=O)c1ncn([C@@H]2O[C@H](CO)[C@@H](O)[C@H]2O)n1 [RIBAVIRIN] | 20.2 |  |  | 0.41 |  | 

From ChEMBL document CHEMBL2384926, “Asperterrestide A, a cytotoxic cyclic tetrapeptide from the marine-derived fungus Aspergillus terreus SCSGAF0162” (J Nat Prod, 2013)
